Test results reported in ChEMBL document CHEMBL1154293, “Sesquiterpenoids and benzofuranoids from the marine-derived fungus Aspergillus ustus 094102” (J Nat Prod, 2009).

Columns and labels:
[1] = system: HL-60; test: Cytotoxicity against human HL60 cells after 72 hrs by MTT assay; assay type: functional, cell-based; conditions: HL-60, 72 h
How it was run: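 HL-60 human tumor cells were plated 24 h ahead, then given various compound concentrations continuously for 72 h. Proliferation inhibition was measured by MTT tetrazolium reduction, and IC50 was derived from the inhibition rates. Etoposide (VP-16) was the positive control.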

[2] = system: A549; test: Cytotoxicity against human A549 cells after 24 hrs by SRB assay; assay type: functional, cell-based; conditions: A549, 24 h
[3] = system: A549; test: Cytotoxicity against human A549 cells after 72 hrs by SRB assay; conditions: A549, 72 h

Row | SMILES | IC50 [1] [µM] | IC50 [2] [µM] | IC50 [3] [µM]
1 | CC(C)(O)C1Cc2ccc(/C=C\CO)c(CO)c2O1 (stereo unspecified) | > 100 | > 100 | 
2 | CC1=CC(=O)[C@H]2C(C)(C)[C@@H](O)CC[C@]2(C)[C@@]1(O)CO [USTUSOL A] | > 100 |  | > 100
3 | CC1=CC(=O)[C@H]2C(C)(C)C[C@@H](O)C[C@]2(C)[C@@]1(O)CO [USTUSOL B] | > 100 |  | > 100
4 | CO[C@@H]1C=C(CO)[C@](O)(CO)[C@@]2(C)CCCC(C)(C)[C@H]12 [USTUSOL C] | > 100 |  | > 100
5 | CC(O)C/C=C/C=C/C=C/C(=O)OC1C=C2COC(=O)[C@]2(O)[C@@]2(C)CCCC(C)(C)[C@H]12 (stereo partly specified) [USTUSOLATE B] | > 100 |  | > 100
6 | CC(O)C/C=C/C=C/C(=O)O[C@@H]1C=C2COC(=O)[C@]2(O)[C@@]2(C)CCCC(C)(C)[C@H]12 (stereo partly specified) [USTUSOLATE C] | > 100 |  | 10.5
7 | COC(/C=C/C=C/C(=O)O[C@@H]1C=C2COC(=O)[C@]2(O)[C@@]2(C)CCCC(C)(C)[C@H]12)OC [USTUSOLATE D] | > 100 |  | > 100
8 | CC1(C)CCC[C@@]2(C)[C@H]1[C@H](OC(=O)/C=C/C=C/C=O)C=C1COC(=O)[C@@]12O [USTUSOLATE E] | 9 |  | > 100
9 | CC(C)=C1Oc2c(ccc(CC(C)O)c2CO)C1=O (stereo unspecified) [USTUSORANE A] | > 100 |  | > 100
10 | CC1=Cc2ccc3c(c2CO1)OC(=C(C)C)C3=O [USTUSORANE B] | > 100 |  | > 100
11 | CO[C@H]1O[C@H](C)Cc2ccc3c(c21)OC(=C(C)C)C3=O [USTUSORANE C] | > 100 |  | > 100
12 | CO[C@H]1O[C@H](C)Cc2ccc3c(c21)OC(C(C)C)C3=O (stereo partly specified) [USTUSORANE D] | > 100 |  | > 100
13 | CC(O)Cc1ccc2c(c1CO)OC(C(C)(C)O)C2 (stereo unspecified) [USTUSORANE E] | 0.13 |  | > 100
